Screens: PubChem BioAssay, The Scripps Research Institute Molecular Screening Center
The list is not random: actives were taken first. Their share in the collection is about 3.9%.
m5-HT2A agonist – activates the mouse 5-HT2A serotonin receptor | P35363 | CHO-K1 mHTR2A beta-arrestin complementation, luminescence; percent of 30 µM serotonin response | activation, % at 7.6 µM | actives 0.66% (n = 360,000);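 active = activation above a run cutoff, the mean activation of all tested compounds plus 3 SD, cut at about 14% in these data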;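 also: 0% = plate median of compound wells and 100% = 30 µM serotonin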
Target sequence (P35363 whole entry, looked up): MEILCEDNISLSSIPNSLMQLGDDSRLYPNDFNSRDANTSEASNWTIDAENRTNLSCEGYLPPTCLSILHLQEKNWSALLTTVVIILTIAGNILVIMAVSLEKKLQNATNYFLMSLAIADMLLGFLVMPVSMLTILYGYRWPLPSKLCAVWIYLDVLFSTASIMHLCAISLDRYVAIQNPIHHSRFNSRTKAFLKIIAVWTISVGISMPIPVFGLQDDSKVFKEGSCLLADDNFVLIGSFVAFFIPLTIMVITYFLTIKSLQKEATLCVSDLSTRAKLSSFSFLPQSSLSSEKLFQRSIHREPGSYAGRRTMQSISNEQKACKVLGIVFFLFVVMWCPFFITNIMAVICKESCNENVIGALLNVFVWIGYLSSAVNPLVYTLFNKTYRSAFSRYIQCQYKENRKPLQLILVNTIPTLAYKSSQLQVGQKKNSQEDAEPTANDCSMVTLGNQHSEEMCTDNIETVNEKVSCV
M1 PAM – positive allosteric modulators of human M1 muscarinic receptor | P11229 | CHO-K1 hM1, Fluo-8 calcium fluorescence, ACh EC20; 0% = ACh EC20, 100% = maximal ACh | activation, % at 3 µM | actives 0.088% (n = 360,000) | AID 588819; in the data active = activation above about 19%, passing the limit was not always enough
M1 antag – antagonists of human M1 muscarinic receptor; P11229; CHO-K1 hM1, Fluo-8 calcium fluorescence, ACh EC80 antagonist; inhibition, % at 3 µM; actives 1.3% (n = 360,000);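 active = percent inhibition above its own plate's cutoff, namely the mean of that plate's compound wells plus 3 SD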;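 also: peak over basal fluorescence ratio during 140 s after agonist addition; 0% = ACh EC80 plus DMSO and 100% = DMSO alone without agonist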
TAAR1 antagonist – antagonists of human TAAR1. CHO RD-HGA16 TAAR1, Fluo-8 calcium fluorescence, antagonist. inhibition, % at 3 µM. Q96RJ0. actives 1.5% (n = 360,000);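 active = inhibition above a per-plate cutoff, the mean inhibition of test compounds on that plate plus 3 SD, cut at about 49% in these data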;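 also: 0% = DMSO plus EC80 beta-PEA response and 100% = DMSO alone without agonist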
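Test system – hTAAR1-expressing CHO RD-HGA16 cells, Gα16-coupled · Also added – β-PEA at EC80 concentration, post-compound challenge · Compound – 3 µM, single point · Incubation – dye loading 75 min at 37 °C, then 30 min room temperature · Measured by – Fluo-8 intracellular calcium dye fluorescence, real-time kinetic reads · Benchmarks – vehicle and agonist controls · Replicates – singlicate, one well per test compound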
TAAR1 agonist – agonists of human TAAR1. actives 0.99% (n = 360,000). Q96RJ0. activation, % at 3 µM. AID 624467. CHO RD-HGA16 TAAR1, Fluo-8 calcium fluorescence; vehicle wells 0%, saturating PEA agonist 100%;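 active = activation above the mean activation of all test compounds in the run plus 3 SD, cut at about 38% in these data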
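Test system: RD-HGA16 (CHO) cells co-expressing Gα16 and hTAAR1 | Doses: Single dose, 3 µM | Schedule: 17-24 h seeding, 75 min 37 °C dye, 30 min RT | Evaluation: % activation from peak over basal fluorescence ratio, DMSO-to-PEA scaled | Technique: Kinetic Fluo-8 calcium fluorescence | Benchmarks: Low control DMSO, high control PEA (EC100)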
CHRM1 agonist – human M1 muscarinic receptor agonism; CHO-K1 hM1, Fluo-8 calcium fluorescence, agonist mode; 0% DMSO, 100% acetylcholine EC100; activation, % at 3 µM; actives 0.33% (n = 360,000); AID 588814;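 active = activation above the run's mean compound activation plus 3 SD, cut at about 16% in these data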;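 also: peak over basal fluorescence ratio within a 140 s kinetic read after compound addition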
TAAR1 ag confirm – human TAAR1 agonism, confirmed. activation, % at 3 µM. actives 82% (n = 2,400). shares compounds with TAAR1 agonist. AID 651783. CHO RD-HGA16 TAAR1, Fluo-8 calcium fluorescence; scaled: DMSO 0%, maximal phenethylamine 100%;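 active = activation above a cutoff set at the run's mean compound activation plus 3 SD, cut at about 39% in these data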
Ga16 nonsel ag – counter-screen for TAAR1 agonists: nonselective agonists in parental cells; CHO-Ga16 parental, Fluo-8 calcium fluorescence; normalized to maximal ATP response, DMSO zero; actives 50% (n = 2,400); activation, % at 3 µM; shares compounds with TAAR1 agonist;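 active = activation above the run cutoff, the mean activation over all tested wells plus 3 SD, cut at about 12% in these data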;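 also: 0% = DMSO wells and 100% = maximal ATP response on the peak over basal ratio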
TAAR1 desensitize – TAAR1 response desensitization, agonist counter-screen | shares compounds with TAAR1 agonist | CHO RD-HGA16 hTAAR1, Fluo-8 calcium, beta-PEA response inhibition | inhibition, % at 3 µM | actives 46% (n = 2,400) | AID 651951;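 active = inhibition above the run cutoff, the mean inhibition of all test compounds plus 3 SD, cut at about 49% in these data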;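 also: beta-PEA stimulus applied at its EC80; loss of beta-PEA calcium signal after compound pretreatment read as receptor desensitization; 0% = DMSO with beta-PEA at EC80 and 100% = DMSO alone without agonist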
Ga16 antag count – nonselective Ga16 antagonist in TAAR1 agonist counter-screen; shares compounds with TAAR1 agonist; CHO-Ga16 ATP-induced calcium, Fluo-8 fluorescence; inhibition, % at 3 µM; actives 39% (n = 2,400); AID 651952;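 active = inhibition above the plate's mean compound inhibition plus 3 SD, computed per plate, cut at about 22% in these data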;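 also: 0% = EC80 ATP with DMSO and 100% = DMSO wells without ATP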
The depositor's hits bear a star; / = no result shown.

SMILES	m5-HT2A agonist	M1 PAM	M1 antag	TAAR1 antagonist	TAAR1 agonist	CHRM1 agonist	TAAR1 ag confirm	Ga16 nonsel ag	TAAR1 desensitize	Ga16 antag count
COc1ccc(/C=C/CN2CCC(C(=O)NC(c3ccc(F)cc3)c3ccc4ccccc4n3)CC2)cc1 (configuration not stated)	-6	-13	11	32	47*	-7	40*	23*	28	26*
OC(c1ccccc1)(c1ccccc1)C1CCN(CCCOc2cccc(C(F)(F)F)c2)CC1	/	/	/	36	32	/	/	/	/	/
C/C(=N/NC(=O)c1ccncc1)c1cc2ccc(O)cc2oc1=O	-2	-6	5	19	90*	2	134*	153*	6	11
N#Cc1ccc(C(=O)N2CCCCC2c2cc(C(=O)Nc3cccc(C#N)c3)no2)cc1 (configuration not stated)	-10	-1	-9	12	11	1	/	/	/	/
CCCCn1c(N)c(N(CCOC)C(=O)CSc2nnc(C)n2-c2ccc(OC)cc2)c(=O)[nH]c1=O	-6	5	-5	3	0	-4	/	/	/	/
Cc1cc(N2CCCCC2)nc(NCc2ccccc2)n1	-10	-24	16	64*	100*	21*	73*	38*	71*	50*
Nc1nc(NCc2ccccc2)nc(NCc2ccccc2)c1[N+](=O)[O-]	0	11	-8	10	0	-3	/	/	/	/
CN1CCCN(C(=O)CSc2ccccc2)CC1	-4	0	3	-6	0	-9	/	/	/	/
O=C1/C(=C/c2ccc(N3CCCC3)cc2)NC(=S)N1C1CC1	3	-22	35*	99*	177*	34*	58*	61*	71*	71*
Cc1nc(N2CCN(c3ccccn3)CC2)c2c(C)c(C(=O)Nc3ccccc3F)sc2n1	6	0	-22	-1	4	-1	/	/	/	/
O=C(NC(=S)NNC(=O)c1cccs1)c1ccc(Br)o1	4	-4	-16	42	116*	33*	65*	46*	32	27*
O=C(NCCc1ccccc1)/C(=C\c1ccc([N+](=O)[O-])cc1)NC(=O)c1ccc(Br)cc1	-1	11	-7	-15	56*	-3	36	0	-3	9
COc1ccccc1NC(=O)CSc1c2c(nc3ccccc13)CCC2	-1	-18	12	-10	3	-10	/	/	/	/
CC(Cc1ccccc1)N/C=C1/CC(=O)NC1=O (configuration not stated)	6	8	-5	54*	83*	-2	91*	3	40	-2
N#C/C(=C\c1ccc(N2CCCCC2)o1)C(=O)Nc1cccc(Br)c1	0	-23	66*	101*	189*	68*	93*	143*	87*	90*
COCCCNC1=C(Cl)C(=O)c2ccccc2C1=O	7	10	-14	-19	4	-5	/	/	/	/
CCN=C1NC(c2ccc(C(F)(F)F)cc2)C(C(=O)OC)=C(C)N1Cc1cccc(C(F)(F)F)c1 (configuration not stated)	/	/	/	45	46*	/	53*	28*	45	45*
